From ChEMBL document CHEMBL3352447, “Structural development studies of PPARs ligands based on tyrosine scaffold” (Eur J Med Chem, 2015) come the findings set out here.

The source made the active and inactive calls. The calls are words filed in the database; no cut-off is given here.

Holding throughout (format): cell-based
In assay [1] the target is T1, Peroxisome proliferator-activated receptor gamma (Homo sapiens, UniProt P37231).
T1 sequence (P37231 whole entry): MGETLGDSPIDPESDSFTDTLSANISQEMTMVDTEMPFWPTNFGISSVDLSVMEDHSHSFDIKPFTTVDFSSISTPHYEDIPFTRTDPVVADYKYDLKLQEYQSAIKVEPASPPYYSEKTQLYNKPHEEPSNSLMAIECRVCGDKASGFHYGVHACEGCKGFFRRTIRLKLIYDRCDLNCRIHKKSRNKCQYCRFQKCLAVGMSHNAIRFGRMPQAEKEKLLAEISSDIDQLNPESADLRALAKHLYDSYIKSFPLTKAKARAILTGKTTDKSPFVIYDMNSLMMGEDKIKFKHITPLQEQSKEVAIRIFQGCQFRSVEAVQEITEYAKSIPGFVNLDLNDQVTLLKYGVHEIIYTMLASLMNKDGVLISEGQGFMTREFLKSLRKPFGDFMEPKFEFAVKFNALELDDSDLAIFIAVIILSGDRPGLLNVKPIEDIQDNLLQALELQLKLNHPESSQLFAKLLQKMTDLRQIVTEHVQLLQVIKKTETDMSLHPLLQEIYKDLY
As to the kind of experiment: Agonist activity at human GAL4-PPARgamma ligand binding domain expressed in human HepG2 cells by luciferase reporter gene assay. The method in brief:
(§1)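 HepG2 cells grown in MEM with 10% heat-inactivated FBS, penicillin/streptomycin, 37 °C, 5% CO2. 10^5 cells/well seeded, transfected after 24 h by calcium phosphate with Gal4-PPAR LBD expression plasmid (30 ng), pGal5TKpGL3 luciferase reporter (100 ng) and pCMVbgal (250 ng). Ligand added 4 h post-transfection for 20 h, in triplicate. Luciferase read in cell extracts, with β-galactosidase measured using ONPG.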
A general note: In a reporter assay the amount or activity of a reporter protein is the signal.

For assay [2], the target named is T2, Peroxisome proliferator-activated receptor gamma (Homo sapiens) (UniProt P37231).
T2 sequence (whole entry): T1 sequence (P37231 whole entry)
As to the kind of experiment: Agonist activity at human GAL4-PPARgamma ligand binding domain expressed in human HepG2 cells assessed as maximum fold induction by luciferase reporter gene assay relative to rosiglitazone. The method, boiled down: as §1

For assay [3], the target named is T3, Peroxisome proliferator-activated receptor alpha (Homo sapiens, UniProt Q07869).
T3 sequence (Q07869 whole entry): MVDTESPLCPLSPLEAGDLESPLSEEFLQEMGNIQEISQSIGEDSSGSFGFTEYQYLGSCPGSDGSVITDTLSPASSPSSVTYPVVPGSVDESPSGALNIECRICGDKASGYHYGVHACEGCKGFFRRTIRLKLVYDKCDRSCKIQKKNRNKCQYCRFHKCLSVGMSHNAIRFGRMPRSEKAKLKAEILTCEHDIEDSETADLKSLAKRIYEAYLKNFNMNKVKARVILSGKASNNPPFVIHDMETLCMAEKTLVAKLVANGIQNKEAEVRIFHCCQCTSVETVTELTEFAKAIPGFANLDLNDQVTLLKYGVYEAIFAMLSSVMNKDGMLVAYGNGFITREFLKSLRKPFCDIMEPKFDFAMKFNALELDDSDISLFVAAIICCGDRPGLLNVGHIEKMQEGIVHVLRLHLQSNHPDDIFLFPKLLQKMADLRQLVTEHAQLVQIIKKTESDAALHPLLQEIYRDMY
The experiment in a line: Agonist activity at human GAL4-PPARalpha ligand binding domain expressed in human HepG2 cells by luciferase reporter gene assay. The method, boiled down:
as §1

Assay [4] deals with T4, Peroxisome proliferator-activated receptor delta (Homo sapiens, UniProt Q03181).
T4 sequence (Q03181 whole entry): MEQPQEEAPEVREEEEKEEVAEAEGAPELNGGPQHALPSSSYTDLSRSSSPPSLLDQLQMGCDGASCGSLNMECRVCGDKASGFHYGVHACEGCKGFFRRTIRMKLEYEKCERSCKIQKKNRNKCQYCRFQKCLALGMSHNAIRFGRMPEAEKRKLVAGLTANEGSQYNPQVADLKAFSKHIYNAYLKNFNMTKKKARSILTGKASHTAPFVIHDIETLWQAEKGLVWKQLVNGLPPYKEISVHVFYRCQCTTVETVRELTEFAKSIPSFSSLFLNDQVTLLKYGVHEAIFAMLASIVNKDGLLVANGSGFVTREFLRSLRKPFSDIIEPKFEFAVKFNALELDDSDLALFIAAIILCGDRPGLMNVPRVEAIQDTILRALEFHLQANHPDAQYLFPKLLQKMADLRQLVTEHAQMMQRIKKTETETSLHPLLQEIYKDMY
The experiment in a line: Agonist activity at human GAL4-PPARdelta ligand binding domain expressed in human HepG2 cells by luciferase reporter gene assay.

Assay [5] concerns the target T5, Peroxisome proliferator-activated receptor alpha (Homo sapiens) (UniProt Q07869).
T5 sequence (whole entry): T3 sequence (Q07869 whole entry)
As to the kind of experiment: Agonist activity at human GAL4-PPARalpha ligand binding domain expressed in human HepG2 cells assessed as maximum fold induction by luciferase reporter gene assay relative to Wy-14643. The method in brief:
as §1

For the compound `C/C(=C\C(=O)c1ccccc1)NC(Cc1ccc(OCCCOc2ccc(/C=C/c3ccc(C(F)(F)F)cc3)cc2)cc1)C(=O)O` (stereo not given), the values for the EC50 in assay [1] (read-out: EC50), in assay [3] and in assay [4] were 32 nM, “Not Active” and “Not Active”, respectively. For the same compound, the Emax in assay [2] stood at 46%.

On to `C/C(=C\C(=O)c1ccccc1)NC(Cc1ccc(OCCOc2ccc(/C=C/c3ccccc3)cc2)cc1)C(=O)O` (stereo not given), for which the Emax in assay [5] is 20%; in assay [2], 75%. Further, the EC50 in assay [1] (read-out: EC50) was 12 nM; in assay [4] it was “Not Active”.

Take `CC(=O)/C=C(\C)NC(Cc1ccc(OCCOc2ccc(/C=C/c3ccccc3)cc2)cc1)C(=O)O` (stereo not given): the values for the EC50 in assay [1] (read-out: EC50), in assay [3] and in assay [4] were 250 nM, “Not Active” and “Not Active”, respectively. Also, the Emax in assay [2] is 61%.

`C/C(=C\C(=O)c1ccccc1)NC(Cc1ccc(OCCOc2ccc(/N=N/c3ccc(Cl)cc3)cc2)cc1)C(=O)O` (stereo not given): the concentration for a half-maximal effect (EC50) in assay [1] (read-out: EC50) is 39 nM; in assay [3], “Not Active”; in assay [4] it was “Not Active”. The Emax in assay [2] worked out at 52%.

Consider `CCCc1c(OCCCOc2ccc(OCC(=O)O)cc2)ccc(C(C)=O)c1O`, for which the EC50 entry in assay [1] (hepg2) and in assay [3] was “Not Active” throughout.

With `C/C(=C\C(=O)c1ccccc1)NC(Cc1ccc(OCCCOc2ccc(/C=C/c3ccc(Cl)cc3)cc2)cc1)C(=O)O` (stereo not given), the EC50 was 12 nM in assay [1] (read-out: EC50), “Not Active” in assay [3] and “Not Active” in assay [4]. Besides, the Emax in assay [2] came to 56%.

In the case of `O=C(/C=C/c1ccccc1)NC(Cc1ccc(OCCOc2ccc(/C=C/c3ccccc3)cc2)cc1)C(=O)O` (stereo not given), the EC50 in assay [1] (read-out: EC50) is 640 nM; in assay [3], “Not Active”; in assay [4], “Not Active”. Moreover, the Emax in assay [2] stood at 45%.

As for `C/C(=C\C(=O)c1ccccc1)NC(Cc1ccc(OCCCOc2ccc(/N=N/c3ccccc3)cc2)cc1)C(=O)O` (stereo not given), the values for the Emax in assay [5] and in assay [2] were 8% and 31%, respectively. Also, the EC50 in assay [1] (read-out: EC50) is 1370 nM; in assay [4], “Not Active”.

Regarding `C/C(=C\C(=O)c1ccccc1)NC(Cc1ccc(OCCCOc2ccc(/C=C/c3ccccc3)cc2)cc1)C(=O)O` (stereo not given), the Emax in assay [5] came to 9%; in assay [2], 65%. Besides, the EC50 in assay [1] (read-out: EC50) was 47 nM; in assay [4], “Not Active”.

As to `COc1ccc(/N=N/c2ccc(OCCCOc3ccc(CC(N/C(C)=C/C(=O)c4ccccc4)C(=O)O)cc3)cc2)cc1` (stereo not given), the Emax in assay [2] worked out at 24%. The EC50 entry in assay [3] and in assay [4] was “Not Active” throughout.

For the compound `C/C(=C\C(=O)c1ccccc1)NC(Cc1ccc(OCCOc2ccc(/C=C/c3ccc(C(F)(F)F)cc3)cc2)cc1)C(=O)O` (stereo not given), the EC50 in assay [1] (read-out: EC50) was 84 nM; in assay [3], “Not Active”; in assay [4], “Not Active”. Further, the Emax in assay [2] turned out to be 69%.

Regarding `CN(CCOc1ccc(CC2SC(=O)NC2=O)cc1)c1ccccn1` (stereo not given) [ROSIGLITAZONE], the Emax result in assay [5] is “inactive”. The EC50 result in assay [3] is recorded as “Not Active”.

As for `C/C(=C\C(=O)c1ccccc1)NC(Cc1ccc(OCCCOc2ccc(/N=N/c3ccc([N+](=O)[O-])cc3)cc2)cc1)C(=O)O` (stereo not given), the EC50 in assay [1] (read-out: EC50) was 29 nM; in assay [3], “Not Active”; in assay [4] it was “Not Active”. For the same compound, in assay [2], the Emax came out at 54%.

As for `C/C(=C\C(=O)c1ccccc1)NC(Cc1ccc(OCCOc2ccc(/N=N/c3ccccc3)cc2)cc1)C(=O)O` (stereo not given), the values for the EC50 in assay [1] (read-out: EC50), in assay [3] and in assay [4] were 183 nM, “Not Active” and “Not Active”, respectively. Moreover, the Emax in assay [2] is 54%.

For `C/C(=C\C(=O)c1ccccc1)NC(Cc1ccc(OCCOc2ccc(/C=C/c3ccc(Cl)cc3)cc2)cc1)C(=O)O` (stereo not given), the EC50 in assay [1] (read-out: EC50) is 26 nM; in assay [3], “Not Active”; in assay [4], “Not Active”. The Emax in assay [2] came to 50%.

With `C/C(=C\C(=O)c1ccccc1)NC(Cc1ccc(OCCCOc2ccc(/N=N/c3ccc(Cl)cc3)cc2)cc1)C(=O)O` (stereo not given), the EC50 in assay [1] (read-out: EC50) was 47 nM; in assay [3], “Not Active”; in assay [4] it was “Not Active”. For the same compound, in assay [2], the Emax was 59%.

For `Cc1cccc(Nc2cc(Cl)nc(SCC(=O)O)n2)c1C` [PIRINIXIC ACID], in assay [1] (hepg2), the EC50 result was “Not Active”. The Emax entry in assay [2] is “inactive”.

Turning to `C/C(=C\C(=O)c1ccccc1)NC(Cc1ccc(OCCOc2ccc(/C=C/c3ccc(C)cc3)cc2)cc1)C(=O)O` (stereo not given), the EC50 in assay [1] (read-out: EC50) is 21 nM; in assay [3] it was “Not Active”; in assay [4], “Not Active”. The Emax in assay [2] is 77%.

A word on the EC50: it is the concentration needed to bring the measured effect to its halfway point.
